Entries after “also recorded” stand apart in the source; their conditions may differ.
Key:
procaspase-6 [1] = molecular target: T1, procaspase-6 (Homo sapiens, UniProt P55212); assay: procaspase-6 activation, fluorogenic Ac-VEID-AFC activity assay; type: biochemical
T1 sequence (P55212 1-293): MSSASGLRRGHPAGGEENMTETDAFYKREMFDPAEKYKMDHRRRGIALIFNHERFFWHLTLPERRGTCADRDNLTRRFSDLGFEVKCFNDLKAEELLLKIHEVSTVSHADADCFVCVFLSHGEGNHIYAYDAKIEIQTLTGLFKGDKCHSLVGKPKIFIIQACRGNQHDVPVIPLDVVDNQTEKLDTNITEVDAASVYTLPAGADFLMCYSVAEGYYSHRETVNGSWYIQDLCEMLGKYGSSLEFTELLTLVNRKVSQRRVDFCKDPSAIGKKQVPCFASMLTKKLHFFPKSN

procaspase-3 [2] = molecular target: T2, procaspase-3 (Homo sapiens, UniProt P42574); assay: procaspase-3 autoproteolytic activation, fluorogenic Ac-DEVD-AFC activity assay; type: biochemical
T2 sequence (P42574 1-277): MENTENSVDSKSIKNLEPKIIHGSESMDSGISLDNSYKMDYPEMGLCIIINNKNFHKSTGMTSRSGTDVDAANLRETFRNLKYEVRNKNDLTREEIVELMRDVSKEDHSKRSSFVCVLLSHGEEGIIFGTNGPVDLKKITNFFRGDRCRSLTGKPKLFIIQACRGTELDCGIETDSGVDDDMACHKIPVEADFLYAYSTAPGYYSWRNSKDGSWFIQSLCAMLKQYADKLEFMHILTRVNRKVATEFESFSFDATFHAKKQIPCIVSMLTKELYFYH

procaspase-7 = procaspase-7 activation, fluorogenic Ac-DEVD-AFC activity assay; type: biochemical; details: procaspase-7 100 nM; 1 nM granzyme B, 25 μM 1541 or 100 μM PAC-1
How it was run: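 Procaspase-7 (100 nM) was incubated at 37 °C with 1 nM granzyme B, DMSO, 100 μM reference procaspase activator or 25 μM test compound. Activity was sampled every 20 minutes by adding fluorogenic substrate Ac-DEVD-AFC.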

procaspase-3 [3] = molecular target: T2, procaspase-3; details: caused through chelation of inhibitory zinc ion in some assay buffers; cited from earlier work
BT549 cells [4] = assay: cytochrome C release in cytoplasmic extracts of BT549 cells; type: cell-based; details: 25 μM 1541, 1 μM STS, harvested every 3 hours
[5] = system: Bak−/−/Bax−/− double knockout (DKO MEFs); assay: histone ELISA apoptosis assay in Bak−/−/Bax−/− DKO MEFs; type: cell-based, murine; details: 1 μM STS, 25 μM 1541, 12 hours
How it was run: (§1)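 Wild-type and Bak−/−/Bax−/− double-knockout murine embryonic fibroblasts (5,000 cells) were treated at 37 °C with 1 μM staurosporine, 25 μM test compound or DMSO (final 0.5%). Apoptosis was measured after 12 h by histone sandwich ELISA on lysates, which detects histone solubilisation from DNA fragmentation.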

[6] = system: wild type (A3) Jurkat cells; assay: cell viability of wild type; type: cell-based, human; details: 25 μM 1541, 1 μM STS, 100 ng/ml FasL
How it was run: (§2)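 Wild-type (A3) and caspase-8-deficient (I9.2) human Jurkat cells (100,000 cells) were exposed to 25 μM test compound, 1 μM staurosporine or 100 ng/ml FasL. Cell viability was assayed every 2 hours.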

[7] = system: caspase-8 deficient Jurkat cells (I9.2); assay: cell viability of caspase-8 deficient; type: cell-based, human; details: 25 μM 1541, 1 μM STS, 100 ng/ml FasL
How it was run: as §2

BT549 cells [8] = assay: time course of DEVDase activity in BT549 cells; type: cell-based; details: 25 μM 1541, 1 μM STS
How it was run: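 p53-deficient BT549 breast cancer cells (2,000) were treated with 25 μM test compound or analogs, 1 μM staurosporine, 100 μM etoposide or DMSO (final 0.5%). Executioner caspase (DEVDase) activity was measured at 2, 4, 6, 8, 12 and 24 h.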

[9] = system: wild type murine embryonic fibroblasts (MEF); assay: histone ELISA apoptosis assay in wild type MEFs; type: cell-based; details: 1 μM STS, 25 μM 1541, 12 hours
How it was run: as §1

BT549 cells [10] = assay: time course of cell viability in BT549 cells; type: cell-based; details: 25 μM 1541, 1541C, 1541D; 1 μM STS; 100 μM etoposide; 1541 and STS after 4 hours
How it was run: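 p53-deficient BT549 breast cancer cells (2,000) were exposed to 25 μM test compound or either of two analogs, 1 μM staurosporine, 100 μM etoposide or DMSO (final 0.5%). Cell viability was assayed at 2, 4, 6, 8, 12 and 24 h.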

BT549 cells [11] = assay: protection against 1541-induced apoptosis with caspase inhibitors in BT549 cells; type: cell-based; details: preincubation with inhibitor 0.78 to 100 μM, then 25 μM 1541, 24 hours
How it was run: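 BT549 cells (2,500) were preincubated overnight with Biotin-DEVD-FMK (caspase-3/-7 inhibitor) or Biotin-VAD-FMK (pan-caspase inhibitor) at 0.78 to 100 μM. Cells were then switched to fresh medium containing 25 μM test compound plus the same inhibitor concentration. Viability was assayed after 24 h at 37 °C.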

C163A procaspase-3 = assay: cleavage of inactive C163A procaspase-3 by granzyme B; type: biochemical; details: C163A 250 nM, granzyme B 0.5 nM, alone or with 1541 25 μM
procaspase-6 [12] = molecular target: T1, procaspase-6; details: cited from earlier work
[13] = system: procaspase-3 mutants (S198A, T199A and S205A); assay: activation of procaspase-3 alanine mutants; type: biochemical; details: 5 hours, 25 μM 1541 or 1 nM granzyme B, 37 °C
How it was run: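 Wild-type procaspase-3 and active-site alanine mutants (S198A, T199A, S205A), chosen by alanine scanning near the active site, were incubated 5 h at 37 °C with 25 μM test compound, 1 nM granzyme B or DMSO. Activation was sampled by kinetic assays started with fluorogenic substrate Ac-DEVD-AFC.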

## C=CCc1cccc(/C=N/NC(=O)CN2CCN(Cc3ccccc3)CC2)c1O [PAC-1]
procaspase-6 [1]
  activation of procaspase-6 (in words): no detectable increase in activity or self-proteolysis
procaspase-3 [2]
  activation of procaspase-3 (in words): no detectable increase in activity or self-proteolysis
procaspase-7
  activation of procaspase-7 (in words): no detectable increase in activity or self-proteolysis
procaspase-3 [3]
  activation of procaspase-3 seen for PAC-1: ~ 2 fold

## CN[C@@H]1C[C@H]2O[C@@](C)([C@@H]1OC)n1c3ccccc3c3c4c(c5c6ccccc6n2c5c31)C(=O)NC4 [STS, staurosporine]
BT549 cells [4]
  mitochondrial cytochrome C release (in words): much greater and more rapid mitochondrial cytochrome C release
[5]
  apoptosis in DKO MEFs (in words): completely resistant
[6]
  apoptosis in wild type Jurkat cells (in words): comparable to 1541
[7]
  apoptosis in caspase-8 deficient Jurkat cells (in words): somewhat slower
BT549 cells [8]
  DEVDase activity in BT549 (in words): significantly higher
  time of peak DEVDase activity: 8 h
[9]
  apoptosis in wild type MEFs (in words): susceptible
BT549 cells [10]
  induction of apoptosis / cell death in BT549 (in words): near complete apoptosis

## COc1cc([C@@H]2c3cc4c(cc3[C@@H](O[C@@H]3O[C@@H]5CO[C@@H](C)O[C@H]5[C@H](O)[C@H]3O)[C@H]3COC(=O)[C@H]23)OCO4)cc(OC)c1O [etoposide]
BT549 cells [10]
  induction of apoptosis / cell death in BT549 (in words): much slower apoptosis

## DEVD-FMK
BT549 cells [11]
  block of 1541-induced apoptosis (in words): completely blocked apoptosis

## granzyme B: a natural proteolytic activator of procaspase-3
procaspase-3 [2]; 1 nM granzyme B, procaspase-3 100 nM
  time to full activation of the zymogen: ≤ 90 min
C163A procaspase-3
  cleavage of C163A procaspase-3 after 30 minutes: ~ 10%
  cleavage of C163A procaspase-3 after 60 minutes: 20%
procaspase-7
  activation of procaspase-7 (in words): robustly activated and fully processed
procaspase-6 [12]
  activation of procaspase-6 by granzyme B (in words): resistant
[13]
  activation of S198A, T199A and S205A procaspase-3 (in words): efficiently activated; also recorded: wild type activity

B1: FasL: a specific inducer of the extrinsic pathway (protein, UniProt P48023 130-281, looked up)
Tumor necrosis factor ligand …: QIGHPSPPPEKKELRKVAHLTGKSNSRSMPLEWEDTYGIVLLSGVKYKKGGLVINETGLYFVYSKVYFRGQSCNNLPLSHKVYMRNSKYPQDLVMMEGKMMSYCTTGQMWARSSYLGAVFNLTSADHLYVNVSELSLVNFEESQTFFGLYKL
[6]
  apoptosis in wild type Jurkat cells (in words): active
[7]
  apoptosis in caspase-8 deficient Jurkat cells (in words): not in caspase-8 deficient cells
